The values below come from ChEMBL document CHEMBL1123037, “Anticonvulsant activity of some 4-aminobenzanilides” (J Med Chem, 1985).

A short description of data set [1]: Toxic dose was determined by the rotarod test in mice; activity value ranges from 88.85-119.90. The format is toxicity, organism-based. To be noted: mouse, in vivo. (In general: The rotarod test checks motor coordination on a turning rod.)
The species entered for data set [2] is Mus musculus. The data set can be described thus: Effective dose evaluated against maximal electric seizures (MES) or convulsions in mice; activity value ranges from 12.50-31.75. The format is functional.
The test system of data set [3] is Mus musculus. In words: Toxicity tested by rotarod test for neurologic deficit at interval of 30 min when 100 mg/kg was administered intraperitoneally; shows activity. The format is organism-based. The settings on record: in vivo, ip, 0.5 h. Set-up: dose 100 mg/kg, route intraperitoneal. In a few lines:
(§1)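 Male Carworth Farms number-one mice dosed ip with compound in 30% polyethylene glycol 400. Each mouse was placed on a 1-in.-diameter knurled plastic rod rotating at 6 rpm. Neurologic toxicity was scored as failure to stay on the rod for 1 min. Screening doses were 30, 100, 300 and sometimes 600 mg/kg, tested at 30 min and 4 h. TD50 was read by the graphical method.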

The test system of data set [4] is Mus musculus. In words: Toxicity tested by rotarod test for neurologic deficit at interval of 4 hr when administered intraperitoneally; LD50 < 600 mg/kg. The format is organism-based. Details: dose 600 mg/kg, route intraperitoneal. To be noted: in vivo, ip.
Data set [5] is described as follows: Protective index as the ratio of TD50 value against MES to that of ED50 value against MES. The format is ADME. The settings on record: read-out: PI. In a few lines: (§2)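 Protective index = rotorod TD50 divided by ED50 (MES or scMet), both from ip dosing in male Carworth Farms number-one mice, medians obtained graphically.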
Data set [6] is filed under the species Mus musculus. In words: Effective dose evaluated against maximal electric seizures (MES) or convulsions in mice; activity value ranges from 39.77-53.41. The format is functional.
Data set [7] is described as follows: Toxic dose was determined by the rotarod test in mice; activity value ranges from 130.89-161.13. The format is toxicity, organism-based. To be noted: mouse, in vivo.
For data set [8], the system named is Mus musculus. In words: Toxicity tested by rotarod test for neurologic deficit at interval of 4 hr when 600 mg/kg was administered intraperitoneally; shows activity. The format is organism-based. Details: dose 600 mg/kg, route intraperitoneal. The settings on record: in vivo, ip. In a few lines:
as §1

Data set [9] is described as follows: Protective index as the ratio of TD50 value against scMET to that of ED50 value against scMET. The format is ADME. The settings on record: read-out: PI. In short, it runs like this:
as §2

Data set [10] has as its system Mus musculus. In words: Toxicity tested by rotarod test for neurologic deficit at interval of 30 min when 300 mg/kg was administered intraperitoneally; shows activity. The format is organism-based. Details: dose 300 mg/kg, route intraperitoneal. The settings on record: in vivo, ip, 0.5 h. In a few lines:
as §1

The nature of data set [11]: Toxic dose was determined by the rotarod test in mice; activity value ranges from 156.61-251.07. To be noted: mouse, in vivo. The format is toxicity, organism-based.
Data set [12] is filed under the species Mus musculus. In words: Effective dose evaluated against maximal electric seizures (MES) or convulsions in mice; activity value ranges from 38.02-50.30. The format is functional.
Data set [13] has as its system Mus musculus. In words: Anticonvulsant activity of 300 mg/kg after 30 min. of intraperitoneal administration in mice against maximum electroshock seizures (MES); compound shows activity. The format is functional, organism-based. Set-up: dose 300 mg/kg.
In data set [14] the test system is Mus musculus. The data set can be described thus: Anticonvulsant activity of 600 mg/kg of compound against subcutaneous induced metrazole convulsions at interval of 30 min administered intraperitoneally in mice; compound shows activity. The format is functional, organism-based. Details: dose 600 mg/kg.
The subject of data set [15] is Mus musculus. The data set can be described thus: Anticonvulsant activity of 600 mg/kg of compound against subcutaneous induced metrazole convulsions at interval of 4 hr administered intraperitoneally in mice; compound does not show activity. Details: dose 600 mg/kg. The format is functional, organism-based.
Data set [16] relates to Mus musculus. The data set can be described thus: Toxicity tested by rotarod test for neurologic deficit at interval of 4 hr when 600 mg/kg was administered intraperitoneally; no activity. The format is organism-based. Set-up: dose 600 mg/kg, route intraperitoneal. To be noted: in vivo, ip. In a few lines: as §1
Data set [17] relates to Mus musculus. The data set can be described thus: Anticonvulsant activity of 600 mg/kg after 4 hr of intraperitoneal administration in mice against maximum electroshock seizures (MES); compound shows activity. The format is functional, organism-based. Set-up: dose 600 mg/kg.
Data set [18] relates to Mus musculus. The data set can be described thus: Toxicity tested by rotarod test for neurologic deficit at interval of 30 min when 600 mg/kg was administered intraperitoneally; shows activity. The format is organism-based. Details: dose 600 mg/kg, route intraperitoneal. The settings on record: in vivo, ip, 0.5 h. In a few lines: as §1
A short description of data set [19]: Toxic dose was determined by the rotarod test in mice; activity value ranges from 98.01-127.65. The format is toxicity, organism-based. The settings on record: mouse, in vivo.
The subject of data set [20] is Mus musculus. In words: Toxicity tested by rotarod test for neurologic deficit at interval of 4 hr when 300 mg/kg was administered intraperitoneally; shows activity. The format is organism-based. Set-up: dose 300 mg/kg, route intraperitoneal. The settings on record: in vivo, ip. In short, it runs like this:
as §1

Data set [21] relates to Mus musculus. The data set can be described thus: Toxicity tested by rotarod test for neurologic deficit at interval of 30 min when 600 mg/kg was administered intraperitoneally; no activity. The format is organism-based. Details: dose 600 mg/kg, route intraperitoneal. The settings on record: in vivo, ip, 0.5 h. In a few lines: as §1
Data set [22] deals with Mus musculus. In words: Toxicity tested by rotarod test for neurologic deficit at interval of 4 hr when 100 mg/kg was administered intraperitoneally; shows activity. The format is organism-based. Details: dose 100 mg/kg, route intraperitoneal. The settings on record: in vivo, ip. In short, it runs like this:
as §1

Data set [23] relates to Mus musculus. The data set can be described thus: Toxicity tested by rotarod test for neurologic deficit at interval of 30 min when 30 mg/kg was administered intraperitoneally; shows activity. Details: dose 30 mg/kg, route intraperitoneal. The format is organism-based. The settings on record: in vivo, ip, 0.5 h. In a few lines: as §1
The species entered for data set [24] is Mus musculus. In words: Effective dose evaluated against maximal electric seizures (MES) or convulsions in mice; activity value ranges from 2.18-3.07. The format is functional.
Data set [25] is described as follows: Toxic dose was determined by the rotarod test in mice activity value ranges from 153.02-189.96. The settings on record: mouse, in vivo. The format is toxicity, organism-based.
The subject of data set [26] is Mus musculus. In words: Effective dose was evaluated for its anticonvulsant activity against subcutaneous induced metrazole convulsions in mice; activity value ranges from 38.83-46.00. The format is functional. To be noted: sc.
The nature of data set [27]: Toxic dose was determined by the rotarod test in mice; activity value ranges from 556.77-815.69. The format is toxicity, organism-based. To be noted: mouse, in vivo.
The species named for data set [28] is Mus musculus. The data set can be described thus: Effective dose evaluated against maximal electric seizures (MES) or convulsions in mice; activity value ranges from 56.16-105.53. The format is functional.
The species entered for data set [29] is Mus musculus. The data set can be described thus: Effective dose evaluated against maximal electric seizures (MES) or convulsions in mice; activity value ranges from 246.97-337.89. The format is functional.
Data set [30] relates to Mus musculus. The data set can be described thus: Effective dose was evaluated for its anticonvulsant activity against subcutaneous induced metrazole convulsions in mice; activity value ranges from 122.64-177.02. To be noted: sc. The format is functional.
Data set [31] in a line: Toxic dose was determined by the rotarod test in mice. The format is toxicity, organism-based. The settings on record: mouse, in vivo.
Data set [32] is filed under the species Mus musculus. In words: Effective dose evaluated against maximal electric seizures (MES) or convulsions in mice;activity value ranges from 66.58-109.74. The format is functional.
Data set [33] is filed under the species Mus musculus. In words: Effective dose evaluated against maximal electric seizures (MES) or convulsions in mice; activity value ranges from 14.70-19.13. The format is functional.
Data set [34] in a line: Toxic dose was determined by the rotarod test in mice; activity value ranges from 40.62-57.10. The settings on record: mouse, in vivo. The format is toxicity, organism-based.

As usually defined, the TD50 is the 50% point of the dose-response relation for the toxic effect studied. Read a low TD50 as greater toxicity. One may read the ED50 as the dose at which the effect has come halfway, by size or by number of responders. Higher therefore signals weaker potency. On to `Cc1cccc(NC(=O)c2ccc(N)cc2)c1C`, for which the TD50 in data set [1] came to 104 mg/kg. In addition, in the data set filed under Mus musculus [2], it took a dose of 25.2 mg/kg to reach the 50% effect level (ED50). The Toxicity entry with Mus musculus [3] and in the data set with Mus musculus [4] was “LD50 < 600 mg/kg” each time. Moreover, the selectivity ratio in data set [5] came out at 4.11.

Compound `Cc1cccc(NC(=O)c2ccc(N)cc2)c1` registered an ED50 in the data set filed under Mus musculus [6] of 47 mg/kg. This compound also displayed a TD50 in data set [7] of 143 mg/kg. The Toxicity entry with Mus musculus [8] and in the data set with Mus musculus [10] was “Activity” throughout. Also, the selectivity ratio in data set [9] came out at 1.62; in data set [5], 3.03.

In the case of `Cc1ccc(NC(=O)c2ccc(N)cc2)cc1C`, the Toxicity result with Mus musculus [8] and with Mus musculus [3] was “Activity” each time. Also, the results for the selectivity ratio in data set [9] and in [5] were 2.4 and 4.59, respectively. Moreover, the TD50 in data set [11] was 194 mg/kg. The compound further returned an ED50 in the data set listed under Mus musculus [12] of 42.3 mg/kg.

Turning to `Cc1ccc(NC(=O)c2ccc(N)cc2)c(C)c1`, the Activity result with Mus musculus [13], in the data set on Mus musculus [14], in the data set with Mus musculus [15] and with Mus musculus [17] was “No activity” throughout. In addition, the Toxicity result in the data set on Mus musculus [16] and in the data set on Mus musculus [18] was “No activity” throughout.

With `Nc1ccc(C(=O)Nc2ccccc2)cc1`, in data set [19], the TD50 amounted to 111 mg/kg. For the same compound, the Toxicity entry in the data set with Mus musculus [20] and in the data set on Mus musculus [3] was “Activity” each time. For the same compound, the selectivity ratio in data set [9] is 1.88; in [5], 2.2.

Take `Cc1ccc(C)c(NC(=O)c2ccc(N)cc2)c1`: the Toxicity entry in the data set on Mus musculus [21] and with Mus musculus [16] was “No activity” throughout.

As to `Cc1cccc(C)c1NC(=O)c1ccc(N)cc1` [AMELTOLIDE], the Toxicity entry in the data set with Mus musculus [22] and with Mus musculus [23] was “Activity” throughout. Further, the ED50 in the data set listed under Mus musculus [24] was found to be 2.6 mg/kg.

Turning to `Cc1ccccc1NC(=O)c1ccc(N)cc1`, the Toxicity result with Mus musculus [10] and with Mus musculus [23] was “Activity” each time.

On to `Cc1ccc(NC(=O)c2ccc(N)cc2)cc1`, for which the Toxicity entry in the data set on Mus musculus [8] and in the data set on Mus musculus [3] was “Activity” throughout.

Regarding `Cc1cc(C)cc(NC(=O)c2ccc(N)cc2)c1`, the Toxicity result in the data set on Mus musculus [21] and in the data set with Mus musculus [16] was “No activity” each time.

Consider `CC(NC(=O)c1ccc(N)cc1)c1ccccc1` (centres undefined), for which the TD50 in data set [25] was 171 mg/kg. The compound further showed an ED50 in the data set on Mus musculus [26] of 41.8 mg/kg. The selectivity ratio stood at 4.1 in [9] and 9.5 in [5].

`CC(C)c1ccccc1NC(=O)c1ccc(N)cc1`: the TD50 in data set [27] is 709 mg/kg. Moreover, the Toxicity entry in the data set on Mus musculus [16] and in the data set with Mus musculus [18] was “No activity” each time. The compound also yielded an ED50 in the data set filed under Mus musculus [28] of 81.5 mg/kg. Also, the selectivity ratio in data set [5] amounted to 8.7.

Turning to `CCCC(CCC)C(=O)O` [VALPROIC ACID], the ED50 in the data set filed under Mus musculus [29] is 272 mg/kg; in the data set with Mus musculus [30] it was 149 mg/kg.

As to `Cc1cccc(C(C)C)c1NC(=O)c1ccc(N)cc1`, the Toxicity result with Mus musculus [21] is on record as “No activity”. The TD50 in data set [31] is above 1500 mg/kg. For the same compound, in the data set filed under Mus musculus [32], the ED50 was 86.1 mg/kg. Moreover, the selectivity ratio in [5] was above 17.4.

Take `CCc1cccc(C(C)C)c1NC(=O)c1ccc(N)cc1`: the Toxicity entry with Mus musculus [22] and with Mus musculus [23] was “Activity” in each case. This compound also registered an ED50 in the data set filed under Mus musculus [33] of 16.7 mg/kg. The TD50 in data set [34] amounted to 49.1 mg/kg. For the same compound, the selectivity ratio in [5] came to 2.95.
